For test [1], the system named is A 172. Put plainly: Cytotoxicity against human A172 cells assessed as inhibition of cell growth measured after 72 hrs by MTT assay. In kind it is functional, cell-based. The note with it: Homo sapiens, A 172, 72 h; read-out: IC50. A digest of the protocol:
(§1)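 A172 and NU04 cells were seeded at 4000 cells/well and U87MG at 5000 cells/well, incubated overnight at 37 °C, 5% CO2, then exposed to compound or vehicle for 72 h. MTT (3 mg/mL) was added for 4 h, formazan was dissolved in DMSO, and absorbance was read at 570 nm. IC50 came from nonlinear regression; mean ± SD of at least three experiments.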

The subject of test [2] is U-87 MG. Put plainly: Cytotoxicity against human U87MG cells assessed as inhibition of cell proliferation at <IC50 treated for 24 hrs and measured after 10 days by colony formation assay relative to control.
Test [3] in a line: Cytotoxicity against human NU04 cells assessed as inhibition of cell growth measured after 72 hrs by MTT assay. In kind it is functional, cell-based. The note with it: Homo sapiens, 72 h; read-out: IC50. An outline of the steps: as §1
In test [4] the test system is U-87 MG. Nature of the test: Cytotoxicity against human U87MG cells assessed as inhibition of cell growth measured after 72 hrs by MTT assay. Conditions: Homo sapiens, U-87 MG, 72 h; read-out: IC50. In kind it is functional, cell-based, U-87MG ATCC. A digest of the protocol: as §1
The target in test [5] is T1, Protein disulfide-isomerase (Homo sapiens, UniProt P07237). Put plainly: Inhibition of recombinant human N-terminal His-tagged PDI expressed in Escherichia coli BL21 (DE3) pLysS assessed as reduction in enzyme-mediated bovine insulin aggregation.
The subject of test [6] is U-87 MG. Put plainly: Cytotoxicity against human U87MG cells assessed as inhibition of cell proliferation at <IC50 measured after 72 hrs by MTT assay relative to control. In kind it is functional, U-87MG ATCC. On the technique in general: Tetrazolium assays rely on reduction of a dye to a coloured formazan, in cell work by metabolically active cells.
Test [7] deals with T1, Protein disulfide-isomerase. Nature of the test: Inhibition of recombinant human N-terminal His-tagged PDI expressed in Escherichia coli BL21 (DE3) pLysS at 100 uM measured after 1 hr by ANS dye based fluorescence spectra analysis. An outline of the steps:
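ANS spectral scan: PDI incubated with 100 μM compounds or matching DMSO in TBS for 1 h at 37 °C. ANS then added and incubated 20 min at 25 °C in the dark. Fluorescence spectrum recorded with excitation 370 nm, emission 400–700 nm.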
Target sequence in this assay (P07237 18-508 limits assumed): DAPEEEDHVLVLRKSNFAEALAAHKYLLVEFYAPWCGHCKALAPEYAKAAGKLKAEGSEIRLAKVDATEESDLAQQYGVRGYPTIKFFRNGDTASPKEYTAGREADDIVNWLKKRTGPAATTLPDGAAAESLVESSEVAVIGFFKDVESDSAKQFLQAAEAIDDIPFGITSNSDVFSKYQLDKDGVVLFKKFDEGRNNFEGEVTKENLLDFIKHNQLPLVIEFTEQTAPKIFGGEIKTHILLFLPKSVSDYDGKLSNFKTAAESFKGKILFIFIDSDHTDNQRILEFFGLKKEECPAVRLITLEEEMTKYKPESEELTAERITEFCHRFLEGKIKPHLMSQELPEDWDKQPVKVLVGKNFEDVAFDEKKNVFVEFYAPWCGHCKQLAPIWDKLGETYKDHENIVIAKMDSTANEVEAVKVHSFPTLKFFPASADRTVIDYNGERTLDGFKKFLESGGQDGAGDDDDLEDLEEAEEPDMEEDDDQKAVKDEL

Each structure is given as a SMILES string. Activity calls are given as the source filed them. No cut-off for these calls is given here. Bounds are passed on as bounds.

`CCN(CC)S(=O)(=O)c1ccc(C(=O)/C=C/c2cccc(O)c2)cc1`: the IC50 (commonly the concentration that gives 50% inhibition) in test [1] is 31.2 µM; in test [3], 19.2 µM; in test [4], 40.7 µM; in test [5] it was 1290 nM. The “inhibition (INH)” value in test [2] is on record as >50%.

For the molecule `COC(=O)c1cccc(/C=C/C(=O)c2ccc(O)c(C(F)(F)F)c2)c1`, the IC50 in test [1] was found to be 35 µM; in test [3], 10.3 µM; in test [4], 11.6 µM; in test [5], 490 nM. The “inhibition (INH)” value in test [2] is reported as >50%.

For `COc1ccc(/C=C/C(=O)c2ccc(O)cc2)cc1`, the IC50 in test [5] was determined as 1740 nM.

Take `N#Cc1cccc(/C=C/C(=O)c2ccc(O)c(C(F)(F)F)c2)c1`: in test [5], the half-maximal inhibitory concentration (IC50) was 2000 nM.

As to `N#Cc1ccc(/C=C/C(=O)c2ccc(O)cc2)cc1`, the IC50 was 20 µM in test [1], 12.8 µM in test [3], 15.1 µM in test [4] and 740 nM in test [5]. Moreover, the “inhibition (INH)” value in test [2] is >50%.

With `N#Cc1ccc(/C=C/C(=O)c2ccc(O)c(F)c2)cc1`, the IC50 in test [1] came to 28.4 µM; in test [3], 15.8 µM; in test [4], 29 µM; in test [5], 210 nM. Moreover, the “inhibition (INH)” value in test [6] is on record as >50%.

Turning to `O=C(/C=C/c1ccc(O)cc1)c1ccccc1O`, in test [5], the inhibition entry is “inactive”.

With `CC1(C)OB(c2ccc(/C=C/C(=O)c3ccccc3)cc2)OC1(C)C`, the IC50 in test [5] turned out to be 2200 nM.

With `CCCCN(CCCC)S(=O)(=O)c1ccc(C(=O)/C=C/c2cccc(C#N)c2)cc1`, the IC50 in test [1] came out at 67.3 µM; in test [3] it was 15.5 µM; in test [4], 17 µM; in test [5], 1340 nM. Further, in test [6], the “inhibition (INH)” value is recorded as >50%.

For `N#Cc1ccc(/C=C/C(=O)c2ccc(F)cc2O)cc1`, in test [5], the IC50 was 1800 nM.

Take `COC(=O)c1cccc(/C=C/C(=O)c2ccc(OC)c(O)c2)c1`: in test [5], the IC50 worked out at 47800 nM.

`O=C(/C=C/c1cccc(O)c1)c1ccc(OC(=O)c2cccs2)cc1`: the IC50 in test [5] was 1750 nM.

As to `O=C(/C=C/c1ccccc1C(F)(F)F)c1ccc(O)cc1`, the IC50 in test [5] was determined as 1670 nM.

Consider `N#Cc1cccc(/C=C/C(=O)c2ccc(B(O)O)cc2)c1`, for which the IC50 in test [1] stood at 20.2 µM; in test [3], 13 µM; in test [4] it was 24.3 µM; in test [5] it was 830 nM. Also, in test [6], the “inhibition (INH)” value is recorded as >50%.

On to `O=C(/C=C/c1cccc(O)c1)c1ccc(NS(=O)(=O)c2cccs2)cc1`, for which the IC50 in test [5] was determined as 11100 nM.

As to `O=C(/C=C/c1cccc(O)c1)c1ccccc1O`, in test [5], the inhibition result is “inactive”.

Regarding `O=C(/C=C/c1cccc(C(F)(F)F)c1)c1ccc(O)cc1`, in test [5], the IC50 was found to be 1560 nM.

`N#Cc1cccc(/C=C/C(=O)c2cccc(O)c2)c1`: the IC50 in test [5] was 1870 nM.

For `N#Cc1cccc(/C=C/C(=O)c2ccc(S(=O)(=O)Nc3ccccc3)cc2)c1`, the IC50 in test [1] worked out at 28.9 µM; in test [3] it was 18.7 µM; in test [4], 48.5 µM; in test [5] it was 1110 nM. For the same molecule, the “inhibition (INH)” value in test [6] was >50%.

`O=C(/C=C/c1ccc(B(O)O)cc1)c1ccccc1`: the IC50 in test [1] came out at 32.1 µM; in test [3], 22.9 µM; in test [4], 31.2 µM; in test [5], 1250 nM. For the same molecule, the “inhibition (INH)” value in test [6] was >50%.

For `O=C(/C=C/c1cccc(O)c1)c1ccc(NC(=O)c2cccs2)cc1`, the IC50 in test [5] worked out at 5740 nM.

In the case of `N#Cc1ccc(/C=C/C(=O)c2ccc(O)c(C(F)(F)F)c2)cc1`, the IC50 came out at 33.7 µM in test [1], 10.4 µM in test [3], 26.4 µM in test [4] and 1110 nM in test [5]. For the same molecule, in test [6], the “inhibition (INH)” value is on record as >50%.

`N#Cc1cccc(/C=C/C(=O)c2ccc(N)cc2)c1`: the IC50 in test [5] was > 500000 nM.

For `CCCN(CCC)S(=O)(=O)c1ccc(C(=O)/C=C/c2cccc(C(=O)OC)c2)cc1`, in test [5], the IC50 was > 100000 nM.

Regarding `N#Cc1cccc(/C=C/C(=O)c2cnccn2)c1`, the inhibition result in test [7] was “inactive”. Further, the IC50 in test [5] is > 500000 nM.

Consider `O=C(/C=C/c1ccc(C(F)(F)F)cc1)c1ccc(O)cc1`, for which the IC50 in test [5] is 2560 nM.

As for `N#Cc1cccc(/C=C/C(=O)c2ccc(Cl)c(F)c2)c1`, the IC50 in test [5] was > 500000 nM.

As to `N#Cc1cccc(/C=C/C(=O)c2ccc(N3CCCCC3)cc2)c1`, in test [5], the IC50 was > 500000 nM.

In the case of `O=C(/C=C/c1cccc(C(F)(F)F)c1)c1cnccn1`, the IC50 in test [5] stood at 9570 nM.

For the molecule `N#Cc1cccc(/C=C/C(=O)c2ccc(F)cc2O)c1`, in test [5], the IC50 was 2370 nM.

With `COc1ccc(C(=O)/C=C/c2cccc(C(=O)O)c2)cc1O`, in test [5], the IC50 is > 100000 nM.

Take `COc1cccc(C(=O)/C=C/c2cccc(C#N)c2)c1`: the IC50 in test [5] is 8130 nM.

For `O=C(O)c1cccc(/C=C/C(=O)c2cccc(O)c2)c1`, the half-inhibitory concentration (IC50) in test [5] amounted to 10200 nM.

Regarding `COC(=O)c1cccc(/C=C/C(=O)c2ccc(CO)c(Br)c2)c1`, the IC50 is 20.6 µM in test [1], 17.2 µM in test [3], 13.6 µM in test [4] and 130 nM in test [5]. The “inhibition (INH)” value in test [2] was >50%.

With `O=C(O)c1cccc(/C=C/C(=O)c2ccc(N3CCOCC3)cc2)c1`, the half-maximal inhibitory concentration (IC50) in test [5] is > 100000 nM.

For `COc1ccc(C(=O)/C=C/c2cccc(C#N)c2)cc1OC`, the IC50 in test [5] is > 100000 nM.

For `COc1ccc(/C=C/C(=O)c2ccc(NC(=O)c3cccs3)cc2)cc1`, the IC50 in test [5] is > 500000 nM.

On to `COC(=O)c1cccc(/C=C/C(=O)c2ccc(O)cc2)c1`, for which the IC50 in test [1] was 32.3 µM; in test [3], 30.6 µM; in test [4] it was 28.8 µM; in test [5] it was 400 nM. For the same molecule, the “inhibition (INH)” value in test [6] is >50%.

On to `CCCN(CCC)S(=O)(=O)c1ccc(C(=O)/C=C/c2cccc(C#N)c2)cc1`, for which the concentration for half-maximal inhibition (IC50) in test [1] amounted to 35 µM; in test [3], 26.6 µM; in test [4] it was 25.6 µM; in test [5], 820 nM. Besides, the “inhibition (INH)” value in test [6] is recorded as >50%.

As to `O=C(O)c1cccc(/C=C/C(=O)c2ccc(O)c(F)c2)c1`, the IC50 in test [5] worked out at 9100 nM.

For `O=C(O)c1cccc(/C=C/C(=O)c2ccc(O)c(C(F)(F)F)c2)c1`, the IC50 in test [5] amounted to 4090 nM.

For the molecule `COc1cc(C(=O)/C=C/c2cccc(C#N)c2)ccc1O`, the IC50 in test [5] came to 2720 nM.

On to `N#Cc1ccc(/C=C/C(=O)c2ccc(F)c(O)c2)cc1`, for which, in test [5], the IC50 was 1830 nM.

As to `CCCCN(CCCC)S(=O)(=O)c1ccc(C(=O)/C=C/c2cccc(C(=O)OC)c2)cc1`, the IC50 in test [5] was > 100000 nM.

Turning to `O=C(/C=C/c1ccccc1O)c1ccccc1O`, in test [5], the inhibition result was “inactive”.

As for `O=C(/C=C/c1ccc(Br)cc1)c1cccc(O)c1`, the IC50 in test [1] worked out at 67.8 µM; in test [3], 26.2 µM; in test [4], 76.3 µM; in test [5], 400 nM. Further, the “inhibition (INH)” value in test [2] is reported as >50%.

For `N#Cc1cccc(/C=C/C(=O)c2ccc(NS(=O)(=O)c3ccc([N+](=O)[O-])cc3)cc2)c1`, the IC50 in test [5] was 8510 nM.

With `N#Cc1cccc(/C=C/C(=O)c2ccc(Br)cc2)c1`, the IC50 in test [5] amounted to 1660 nM.

With `Nc1ccc(C(=O)/C=C/c2cccc(C(=O)O)c2)cc1`, the IC50 in test [5] was > 100000 nM.

As to `COC(=O)c1cccc(/C=C/C(=O)c2ccc(NS(=O)(=O)c3ccc([N+](=O)[O-])cc3)cc2)c1`, the IC50 in test [5] was > 100000 nM.

`N#Cc1cccc(/C=C/C(=O)c2ccc(N3CCOCC3)cc2)c1`: in test [5], the IC50 was > 500000 nM.

In the case of `COc1ccc(C(=O)/C=C/c2cccc(C#N)c2)cc1O`, in test [5], the IC50 worked out at 10900 nM.

As for `O=C(/C=C/c1ccc(-n2cnc3ccccc32)cc1)c1cccc(O)c1`, the IC50 was found to be 10.7 µM in test [1], 9.9 µM in test [3], 10.8 µM in test [4] and 230 nM in test [5]. Further, the “inhibition (INH)” value in test [6] is on record as >50%.

With `O=C(O)c1cccc(/C=C/C(=O)c2ccc(NS(=O)(=O)c3ccc([N+](=O)[O-])cc3)cc2)c1`, the IC50 in test [5] was 4000 nM.

The values above are taken from ChEMBL document CHEMBL4390639, “Design, Synthesis, and Biological Evaluation of Novel Allosteric Protein Disulfide Isomerase Inhibitors” (J Med Chem, 2019).
